# Measurements from different studies.
# Protocols differ between the studies behind these lines.
# Target: Serine/threonine-protein kinase RIO2 (RIOK2, Homo sapiens, UniProt Q9BVS4)
SMILES,test,conditions,remaining binding [%]
CC(C)(C)c1ccc(-c2nc(CBr)nn2-c2cccc(O)c2)cc1,"cell-free assay, competition with immobilised ligand",10 µM,84
F[C@@H]1CCN(c2nccc(-c3cnn4ncccc34)n2)C1,binding,1 µM,64
O=C(c1ccc(Nc2ncc(Cl)c(-c3cc4ccccc4s3)n2)cc1)N1CCC(N2CCCC2)CC1,"binding, competition with immobilised ligand",1 µM,40
CC(C)(O)c1cncc(-c2nc3ccc(F)cc3n2C2CC2)c1,"cell-free assay, competition with immobilised ligand",1 µM,100
c1cnn2ncc(-c3ccnc(N4CCC45COC5)n3)c2c1,binding,1 µM,61
C=CC(=O)N1CCC(C(=O)NCC(=O)N2CCN(c3nc(-c4cnc(N)nc4C(F)F)nc(N4CCOCC4)n3)CC2)CC1,"binding, competition with immobilised ligand",1 µM,83
N[C@@H]1CCN(c2nccc(-c3cnn4ncccc34)n2)C1,binding,1 µM,37
O=C(NCCCN1CCOCC1)c1ccc(Nc2ncc(Cl)c(-c3ccc(Cl)s3)n2)cc1,"binding, competition with immobilised ligand",1 µM,59
CCS(=O)(=O)c1cc2cc(C[C@](O)(CC(C)(C)c3ccc(F)cc3C(N)=O)C(F)(F)F)[nH]c2cn1,"cell-free assay, competition with immobilised ligand",1 µM,100
O=C(NCCCN1CCOCC1)c1ccc(Nc2nccc(-c3cc4ccccc4s3)n2)cc1,"binding, competition with immobilised ligand",1 µM,47
CC1=C(C#N)C(c2ccc3c(c2)c(NC(=O)c2ccccc2C)nn3C)C(C#N)=C(C)N1,"cell-free assay, competition with immobilised ligand",1 µM,65
COc1ccnn2ncc(-c3ccnc(N(C)C)n3)c12,binding,1 µM,63
N#Cc1ccccc1CSc1nnc2c(n1)[nH]c1ccccc12,"binding, competition with immobilised ligand",10 µM,94
NS(=O)(=O)c1cc(NC(=O)Cc2ccccc2)ccc1Oc1cccc(Cl)c1,"cell-free assay, competition with immobilised ligand",1 µM,100
C[C@@H]1CN(c2ccc3ncc(-c4ccc5[nH]nc(C6CC6)c5c4)n3n2)C[C@H](C)O1,"binding, competition with immobilised ligand",50 nM,76
CC(=O)N1CCC(c2ccc(C(=O)NC3=NCCN3)cc2C(F)(F)F)CC1,"cell-free assay, competition with immobilised ligand",1 µM,93
C[C@@H]1CCN(c2nccc(-c3cnn4ncccc34)n2)C1,binding,1 µM,75
O=C(Nc1c[nH]nc1C(=O)NC1CCNCC1)c1cc(F)cc(F)c1,"binding, competition with immobilised ligand",1 µM,100
COc1cnc(Nc2cccc(S(N)(=O)=O)c2)nc1N1CCN(c2ccccc2)CC1,"binding, competition with immobilised ligand",1 µM,83
c1ccc(N2CCN(Cc3nc4ccccc4[nH]3)CC2)nc1,"binding, competition with immobilised ligand",1 µM,100
COc1cnc(Nc2cccc(S(N)(=O)=O)c2)nc1N1CCN(c2ccccc2)C(=O)C1,"binding, competition with immobilised ligand",1 µM,100
CNC(=O)Nc1ccc2c(c1)[C@@]1(CC2)OC(=O)N(CC(=O)N(Cc2ccc(F)cc2)[C@@H](C)C(F)(F)F)C1=O,"cell-free assay, competition with immobilised ligand",1 µM,83
CN(CCCC(F)(F)F)c1nccc(-c2cnn3ncccc23)n1,binding,1 µM,100
